ChEMBL document CHEMBL1629583, “Establishment of in vitro susceptibility testing methodologies and comparative activities of piperacillin in combination with the penem {beta}-lactamase inhibitor BLI-489” (2009)
Values after ≈ are worked out from the molar mass of the structure shown.

Tests used:
Type in all cases: functional
[1] = system: Pseudomonas aeruginosa; test: Antimicrobial activity against Pseudomonas aeruginosa clinical isolate after 18 to 22 hrs by broth microdilution method in presence of beta-lactamase inhibitor BLI-489
How it was run: (§1)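 CLSI broth microdilution in Mueller-Hinton II broth. Serial dilutions of piperacillin were tested with BLI-489 held at a constant 4 μg/ml. Inoculum was 10^5 CFU/ml. Plates were incubated 18 to 22 h at 35°C in ambient air. MIC was the lowest concentration giving complete growth inhibition by unaided eye.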

[2] = system: Staphylococcus aureus; test: Antimicrobial activity against methicillin-susceptible Staphylococcus aureus clinical isolate after 18 to 22 hrs by broth microdilution method in presence of beta-lactamase inhibitor BLI-489
How it was run: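 Piperacillin serially diluted with BLI-489 held at a constant 4 μg/ml, by CLSI broth microdilution in Mueller-Hinton II broth. Inoculum was 10^5 CFU/ml. Plates were incubated 18 to 22 h at 35°C in ambient air. MIC was the lowest concentration completely inhibiting growth seen by the unaided eye.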

[3] = system: Staphylococcus haemolyticus; test: Antimicrobial activity against Staphylococcus haemolyticus clinical isolate after 18 to 22 hrs by broth microdilution method in presence of beta-lactamase inhibitor BLI-489; how it was run: as §1
[4] = system: Enterococcus faecium; test: Antimicrobial activity against vancomycin-resistant Enterococcus faecium clinical isolate after 18 to 22 hrs by broth microdilution method in presence of beta-lactamase inhibitor BLI-489
How it was run: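 CLSI broth microdilution in Mueller-Hinton II broth. Antibiotic in serial dilution with the β-lactamase inhibitor held at a constant 4 μg/ml. Inoculum 10^5 CFU/ml. Incubated 18 to 22 h at 35°C in ambient air.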

[5] = system: Streptococcus pneumoniae; test: Antimicrobial activity against penicillin-susceptible Streptococcus pneumoniae clinical isolate after 18 to 22 hrs by broth microdilution method in presence of beta-lactamase inhibitor Tazobactam
How it was run: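 Broth microdilution per CLSI in Mueller-Hinton II broth supplemented with 5% lysed horse blood, using serial dilutions of piperacillin-tazobactam. Inoculum was 10^5 CFU/ml. Incubation was 18 to 22 h at 35°C in ambient air. MIC was the lowest concentration with no growth visible to the unaided eye.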

[6] = system: Streptococcus pneumoniae; test: Antimicrobial activity against penicillin-intermediate Streptococcus pneumoniae clinical isolate after 18 to 22 hrs by broth microdilution method in presence of beta-lactamase inhibitor BLI-489
How it was run: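 Streptococci were tested by CLSI broth microdilution in Mueller-Hinton II broth plus 5% lysed horse blood. Piperacillin was serially diluted with BLI-489 fixed at a constant 4 μg/ml. Inoculum was 10^5 CFU/ml, with 18 to 22 h at 35°C in ambient air. MIC was the lowest concentration completely inhibiting growth by eye.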

[7] = system: Bacteroides fragilis; test: Antimicrobial activity against Bacteroides fragilis clinical isolate after 18 to 22 hrs by broth microdilution method
[8] = system: Bacteroides thetaiotaomicron; test: Antimicrobial activity against Bacteroides thetaiotaomicron clinical isolate after 18 to 22 hrs by broth microdilution method
[9] = system: Enterococcus casseliflavus; test: Antimicrobial activity against Enterococcus casseliflavus clinical isolate after 18 to 22 hrs by broth microdilution method in presence of beta-lactamase inhibitor Tazobactam
How it was run: (§2)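 Piperacillin-tazobactam was tested on recent clinical isolates by CLSI broth microdilution in Mueller-Hinton II broth, with tazobactam at constant 4 μg/ml. Wells held 10^5 CFU/ml and were incubated 18 to 22 h at 35°C in ambient air. MIC was the lowest concentration with no growth visible to the unaided eye.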

[10] = system: Enterococcus durans; test: Antimicrobial activity against Enterococcus durans clinical isolate after 18 to 22 hrs by broth microdilution method in presence of beta-lactamase inhibitor Tazobactam; how it was run: as §2
[11] = system: Enterococcus durans; test: Antimicrobial activity against Enterococcus durans clinical isolate after 18 to 22 hrs by broth microdilution method in presence of beta-lactamase inhibitor BLI-489
How it was run: (§3)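 CLSI broth microdilution in Mueller-Hinton II broth. Piperacillin serial dilutions were combined with BLI-489 held constant at 4 μg/ml. Inoculum was 10^5 CFU/ml. Plates were incubated 18 to 22 h at 35°C in ambient air. MIC was the lowest concentration completely inhibiting growth seen by the unaided eye. Piperacillin-tazobactam interpretive criteria were applied.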

[12] = system: Streptococcus pyogenes; test: Antimicrobial activity against Streptococcus pyogenes clinical isolate after 18 to 22 hrs by broth microdilution method in presence of beta-lactamase inhibitor BLI-489
How it was run: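 Streptococci were tested by CLSI broth microdilution in Mueller-Hinton II broth plus 5% lysed horse blood. Piperacillin dilutions contained a constant 4 μg/ml BLI-489. Inoculum was 10^5 CFU/ml, incubated 18 to 22 h at 35°C in air. MIC was the lowest concentration with no visible growth.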

[13] = system: Klebsiella pneumoniae; test: Antimicrobial activity against Klebsiella pneumoniae clinical isolate after 18 to 22 hrs by broth microdilution method in presence of beta-lactamase inhibitor Tazobactam
How it was run: (§4)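 Piperacillin-tazobactam was tested by CLSI broth microdilution in Mueller-Hinton II broth against clinical isolates. Inoculum was 10^5 CFU/ml, with 18 to 22 h incubation at 35°C in ambient air. MIC was read as the lowest concentration completely inhibiting visible growth.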

[14] = system: Klebsiella pneumoniae; test: Antimicrobial activity against Klebsiella pneumoniae clinical isolate after 18 to 22 hrs by broth microdilution method in presence of beta-lactamase inhibitor BLI-489; how it was run: as §1
[15] = system: Klebsiella pneumoniae; test: Antimicrobial activity against class A extended spectrum beta-lactamase- producing Klebsiella pneumoniae clinical isolate after 18 to 22 hrs by broth microdilution method in presence of beta-lactamase inhibitor Tazobactam
How it was run: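 CLSI broth microdilution of piperacillin-tazobactam in Mueller-Hinton II broth with serial dilutions. Inoculum was 10^5 CFU/ml. Incubation was 18 to 22 h at 35°C in ambient air. MIC was read as the lowest concentration giving complete inhibition of growth visible to the unaided eye.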

[16] = system: Klebsiella oxytoca; test: Antimicrobial activity against Klebsiella oxytoca clinical isolate after 18 to 22 hrs by broth microdilution method in presence of beta-lactamase inhibitor Tazobactam; how it was run: as §4
[17] = system: Morganella morganii; test: Antimicrobial activity against Morganella morganii clinical isolate after 18 to 22 hrs by broth microdilution method in presence of beta-lactamase inhibitor BLI-489; how it was run: as §1
[18] = system: Proteus mirabilis; test: Antimicrobial activity against Proteus mirabilis clinical isolate after 18 to 22 hrs by broth microdilution method in presence of beta-lactamase inhibitor BLI-489; how it was run: as §1
[19] = system: Acinetobacter calcoaceticus; test: Antimicrobial activity against Acinetobacter calcoaceticus clinical isolate after 18 to 22 hrs by broth microdilution method in presence of beta-lactamase inhibitor Tazobactam; how it was run: as §2
[20] = system: Acinetobacter lwoffii; test: Antimicrobial activity against Acinetobacter lwoffii clinical isolate after 18 to 22 hrs by broth microdilution method in presence of beta-lactamase inhibitor BLI-489; how it was run: as §3

CCN1CCN(C(=O)N[C@@H](C(=O)N[C@@H]2C(=O)N3[C@@H]2SC(C)(C)[C@@H]3C(=O)O)c2ccccc2)C(=O)C1=O [PIPERACILLIN]
MIC50 [1]: 8 µg/mL | MIC90 [1]: 64 µg/mL | MIC50 [2]: 0.25 µg/mL | MIC90 [2]: 0.5 µg/mL | MIC50 [3]: 32 µg/mL | MIC90 [3]: > 128 µg/mL | MIC50 [4]: > 128 µg/mL | MIC50 [5]: 0.008 µg/mL | MIC90 [5]: 0.015 µg/mL | MIC50 [6]: 0.25 µg/mL | MIC90 [6]: 1 µg/mL | MIC50 [7]: 8 µg/mL (≈ 15.5 µM) | MIC90 [7]: > 128 µg/mL | MIC50 [8]: 32 µg/mL (≈ 61.8 µM) | MIC90 [8]: > 128 µg/mL | MIC50 [9]: 4 µg/mL | MIC90 [9]: 16 µg/mL | MIC50 [10]: 4 µg/mL | MIC90 [10]: 16 µg/mL | MIC50 [11]: 2 µg/mL | MIC90 [11]: 8 µg/mL | MIC [12]: ≤ 0.004 µg/mL | MIC50 [12]: ≤ 0.004 µg/mL | MIC90 [12]: ≤ 0.004 µg/mL | MIC50 [13]: 2 µg/mL | MIC90 [13]: 16 µg/mL | MIC50 [14]: 2 µg/mL | MIC90 [14]: 8 µg/mL | MIC50 [15]: 32 µg/mL | MIC90 [15]: > 128 µg/mL | MIC50 [16]: 2 µg/mL | MIC90 [16]: 8 µg/mL | MIC50 [17]: 0.25 µg/mL | MIC90 [17]: 1 µg/mL | MIC50 [18]: 0.25 µg/mL | MIC90 [18]: 0.5 µg/mL | MIC50 [19]: > 128 µg/mL | MIC90 [19]: > 128 µg/mL | MIC50 [20]: 4 µg/mL | MIC90 [20]: 16 µg/mL
